From ChEMBL document CHEMBL1134715, “Aryloxy substituted N-arylpiperazinones as dual inhibitors of farnesyltransferase and geranylgeranyltransferase-I” (Bioorg Med Chem Lett, 2001)
Converted amounts (≈) assume the structure as drawn.

How the values were obtained:
[1] = biological target: T1, Protein farnesyltransferase (Homo sapiens, UniProt P49354+P49356); test: In vitro inhibition against human Farnesyltransferase catalyzed by incorporation of [3H]- FPP into recombinant Ras-CVIM; format: protein-complex assay
[2] = biological target: T1, Protein farnesyltransferase; test: Concentration required to displace 50% of a radiolabeled farnesyltransferase inhibitor from FPTase in cultured Ha-Ras transformed RAT1 cells; format: functional, cell-based
[3] = biological target: T2, Geranylgeranyl transferase type I (Homo sapiens, UniProt P49354+P53609); test: In vitro inhibition against human Geranylgeranyl transferase type I catalyzed by incorporation of [3H]- GGPP (geranylgeranyl pyrophosphate) into biotinylated peptide corresponding to the c-terminus of human Ki-Ras; format: protein-complex assay
Outline: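 Human GGPTase-I transferred [3H]GGPP onto a biotinylated human Ki-Ras C-terminal peptide. Enzyme and inhibitor were preincubated 30 min with 5 mM ATP before reaction. Some values were instead run without preincubation. IC50 is the concentration halving incorporation.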

Rat1 [4] = test: Percent RAT1 cell survival at 10 uM assessed by MTT viability staining; format: functional; conditions: Rattus norvegicus, read-out: Survival
Rat1 [5] = test: Inhibition of colony formation in K-ras-transformed RAT1 cells, ranges from 0.3-1; format: functional; conditions: Rattus norvegicus
Outline: (§1)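 Anchorage-independent growth of ras-transformed RAT1 cells in soft agar, read as colony formation. Potency is reported as IC90 for blocking colonies.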

Rat1 [6] = test: Inhibition of colony formation in v-H-ras-transformed RAT1 cells; format: functional; conditions: Rattus norvegicus; outline: as §1
[7] = biological target: T2, Geranylgeranyl transferase type I; test: Minimal concentration required to inhibit Rap 1a processing (prenylation) in PSN-1 cell; format: functional, cell-based

Row | Compound | IC50 [1] [nM] | IC50 [2] [nM] | IC50 [3] [nM] | MIC [7] [µM] | viability at 10 µM (Rat1 [4]) [%] | IC90 (Rat1 [5]) [nM] | IC90 (Rat1 [6]) [nM]
1 | N#Cc1ccc(Cn2cncc2CN2CCN(c3cccc(Cl)c3)C(=O)C2)cc1Oc1ccccc1 | 7 | 110 | 22 | 1 (≈ 0.498 µg/mL) | 80 | 1000 | 300
2 | O=C1CN(Cc2cncn2Cc2cccc(Oc3ccccc3)c2)CCN1c1ccc(Cl)cc1 | 670 |  | 136 |  |  |  | 
3 | N#Cc1ccc(Cn2cncc2CN2CCN(c3cccc(Cl)c3)C(=O)C2)cc1Oc1ccc(OCc2ccccc2)cc1 | 32 | 311 | 62 |  |  |  | 
4 | O=C1CN(Cc2cncn2Cc2cccc(Oc3ccccc3)c2)CCN1c1ccc(C(F)(F)F)cc1 | 5770 |  | 155 |  |  |  | 
5 | N#Cc1ccc(Cn2cncc2CN2CCN(c3cccc(Cl)c3)C(=O)C2)cc1 [L-778123 FREE BASE] |  |  |  | 1 (≈ 0.406 µg/mL) |  |  | 100
6 | N#Cc1ccc(Cn2cncc2CN2CCN(c3cccc(Cl)c3)C(=O)C2)cc1Oc1ccc2c(c1)CCCC2 | 4 |  | 290 |  |  |  | 
7 | N#Cc1ccc(Cn2cncc2CN2CCN(c3cccc(Cl)c3)C(=O)C2)cc1Oc1cccc(OCCO)c1 | 2.5 | 8 | 1.3 | 3 (≈ 1.67 µg/mL) |  |  | 

More lines, main results first:

Row | IC50 [1] [nM] | IC50 [2] [nM] | IC50 [3] [nM] | MIC [7] [µM] | Compound | viability at 10 µM (Rat1 [4]) [%] | IC90 (Rat1 [5]) [nM] | IC90 (Rat1 [6]) [nM]
8 | 1 | 48 | 199 |  | N#Cc1ccc(Cn2cncc2CN2CCN(c3cccc(Cl)c3)C(=O)C2)cc1Oc1ccc2ccccc2c1 |  |  | 
9 | 19 | 350 | 15 |  | N#Cc1ccc(Cn2cncc2CN2CCN(c3cccc(Cl)c3)C(=O)C2)cc1Oc1ccc(Cl)cc1 |  |  | 
10 |  |  | 65 |  | O=C1CN(Cc2cncn2Cc2cccc(Oc3ccccc3)c2)CCN1c1cccc(Cl)c1 |  |  | 
11 | 9 |  | 809 |  | N#Cc1cc(Cn2cncc2CN2CCN(c3cccc(Cl)c3)C(=O)C2)ccc1Oc1ccccc1 |  |  | 
12 | 4 | 93 | 20 |  | N#Cc1ccc(Cn2cncc2CN2CCN(c3cccc(Cl)c3)C(=O)C2)cc1Oc1cccc(Cl)c1 |  |  | 
13 | 18 | 255 | 12 |  | N#Cc1ccc(Cn2cncc2CN2CCN(c3cccc(Cl)c3)C(=O)C2)cc1Sc1ccccc1 |  |  | 
14 | 7 | 41 | 0.7 | 0.3 (≈ 0.16 µg/mL) | N#Cc1ccc(Cn2cncc2CN2CCN(c3cccc(Cl)c3)C(=O)C2)cc1Oc1ccccc1Cl |  |  | 
15 | 11 | 17 | 52 | 1 (≈ 0.499 µg/mL) | N#Cc1ccc(Cn2cncc2CN2CCN(c3cccc(Cl)c3)C(=O)C2)cc1Oc1cccnc1 |  |  | 
